How the values were obtained:
[1] = Hepatoprotective activity in rat WB-F344 cells assessed as inhibition of D-galactosamine-induced toxicity at 10 uM preincubated for 1 hr followed by D-galactosamine challenge measured after 24 hrs by MTT assay relative to control; assay type: functional
Method in brief: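 WB-F344 rat liver cells, compounds at 10 μM, D-galactosamine injury. Read-out is optical density. Survival is given as % of untreated normal cells. Inhibition (%) = [(OD sample − OD control)/(OD normal − OD control)] × 100. Bicyclol at 10 μM is the positive control. Data are means ± SD: n = 3 for samples, n = 6 for normal and control wells.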

[2] = Hepatoprotective activity against D-galactosamine-induced toxicity in rat WB-F344 cells assessed as cell survival at 10 uM preincubated for 1 hr followed by D-galactosamine challenge measured after 24 hrs by MTT assay relative to normal cell; assay type: functional; conditions: read-out: Survival
Method in brief: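 WB-F344 cells exposed to D-galactosamine, with test agents at 10 μM and bicyclol at 10 μM as positive control. Readout is optical density (OD). Survival is expressed as % of untreated normal cells. Values are means ± SD, n = 3 (n = 6 for normal and model-control groups).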

[3] = test system: A549; assay: Cytotoxicity against human A549 cells after 4 days by MTT assay; assay type: functional, cell-based; conditions: A549, 96 h
[4] = Cytotoxicity against human Bel7402 cells after 4 days by MTT assay; assay type: functional, cell-based; conditions: Bel-7402, 96 h
[5] = test system: KB; assay: Cytotoxicity against human KB cells after 4 days by MTT assay; assay type: functional, cell-based; conditions: 96 h
[6] = Inhibition of tyrosine kinase (unknown origin) by ELISA; parameters: species or system Homo sapiens

SMILES	inhibition at 10 µM [1] [%]	viability at 10 µM [2] [%]	IC50 [3] [µM]	IC50 [4] [µM]	IC50 [5] [µM]	IC50 [6] [µM]
CC(C)=C(C)[C@@H]1C[C@H]([C@H]2CC[C@@]3(C)C4=C(CC[C@]23C)[C@@]2(C)CC[C@H](O)C(C)(C)[C@@H]2CC4)C(=O)O1	71.9	91	–	–	–	–
CC(C)c1ccc2c(c1)C(=O)C[C@H]1C(C)(C)CCC[C@@]21C(=O)O	34.4	79	–	–	–	–
CC(C)=CCC(O)[C@@H](C)[C@H]1CC[C@@]2(C)C3=C(C(=O)C[C@]12C)[C@@]1(C)CC[C@H](O)C(C)(C)[C@@H]1CC3 (stereo partly drawn)	81.2	94	–	–	–	–
CC(C)[C@@H](C)CC[C@@H](C)[C@H]1CC[C@H]2C3=CCC4C[C@@H](O)CC[C@]4(C)[C@H]3CC[C@]12C (stereo partly drawn)	37.4	80	–	–	–	–
C=C(C)C(=O)CC(O)[C@@H](C)[C@H]1CC[C@@]2(C)C3=C(CC[C@]12C)[C@@]1(C)CC[C@H](O)C(C)(C)[C@@H]1CC3 (stereo partly drawn)	–	–	> 10	> 10	9.9	–
CC(C)[C@@H](C)/C=C/[C@@H](C)[C@H]1CC[C@H]2C3=CC[C@H]4C[C@@H](O)CC[C@]4(C)[C@H]3CC[C@]12C	43.8	82	–	–	–	–
CC(=O)/C=C/c1ccc(O)c(O)c1	–	–	> 10	4.7	> 10	–
COC(=O)c1cc(OC)c2c(c1-c1c(CO)cc(OC)c3c1OCO3)OCO2 [BICYCLOL]	–	80	–	–	–	–
O=c1[nH]cc(F)c(=O)[nH]1 [FLUOROURACIL]	–	–	–	5.5	8.1	–
CC(C)=CC[C@@H](O)[C@@H](C)[C@H]1CC[C@@]2(C)C3=C(CC[C@]12C)[C@@]1(C)CC[C@H](O)C(C)(C)[C@@H]1CC3 [INOTODIOL]	56.3	86	–	–	–	–
CC(C)=CCC[C@@H](C)[C@H]1CC[C@@]2(C)C3=C(CC[C@]12C)[C@@]1(C)CC[C@H](O)C(C)(C)[C@@H]1CC3 [LANOSTEROL]	74.8	92	–	–	–	–
CC[C@H](CC[C@@H](C)[C@H]1CC[C@H]2[C@@H]3CCC4=C[C@@H](O)CC[C@]4(C)[C@H]3CC[C@]12C)C(C)C [LAWSARITOL]	40.6	81	–	–	–	–
O=Cc1ccc(O)c(O)c1 [PROTOCATECHUALDEHYDE]	–	–	3.1	3.7	> 10	7.7
CC(C)=CCC[C@@H](C(=O)O)[C@H]1CC[C@@]2(C)C3=C(CC[C@]12C)[C@@]1(C)CC[C@H](O)C(C)(C)[C@@H]1CC3 [TRAMETENOLIC ACID]	75	92	–	–	–	–
COc1cc(C(=O)O)ccc1O [VANILLIC ACID]	56.5	86	–	–	–	–

— ChEMBL document CHEMBL3102703, “Chemical constituents from Inonotus obliquus and their biological activities” (J Nat Prod, 2014)
